TAAR1 agonist: human TAAR1 agonists, primary screen, Fluo-8 calcium fluorescence, CHO RD-HGA16 cells | vehicle wells 0%, saturating PEA agonist 100% | Trace amine-associated receptor 1 (Homo sapiens), Q96RJ0 | activation, % at 3 µM | actives 0.99% (n = 360,000);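 active = activation above the mean activation of all test compounds in the run plus 3 SD, cut at about 38% in these data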
Target sequence (Q96RJ0 whole entry, looked up): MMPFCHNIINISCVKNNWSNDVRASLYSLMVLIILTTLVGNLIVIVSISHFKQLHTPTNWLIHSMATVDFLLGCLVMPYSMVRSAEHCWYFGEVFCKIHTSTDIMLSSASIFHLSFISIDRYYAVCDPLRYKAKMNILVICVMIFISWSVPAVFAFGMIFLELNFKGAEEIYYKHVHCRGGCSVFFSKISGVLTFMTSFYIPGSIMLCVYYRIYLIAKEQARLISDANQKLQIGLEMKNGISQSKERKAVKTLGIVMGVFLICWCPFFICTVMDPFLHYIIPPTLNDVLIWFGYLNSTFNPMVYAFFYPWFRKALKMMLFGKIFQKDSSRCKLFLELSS
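Benchmarks: low control DMSO, high control PEA (EC100); System: CHO RD-HGA16 cells carrying human TAAR1 plus Gα16; Detection: Fluo-8 fluorescence, 5 s baseline then 140 s kinetic read; Schedule: 17-24 h plating, Fluo-8 75 min 37 °C, 30 min RT; Read-out basis: % activation from peak over basal fluorescence ratio, DMSO-to-PEA scaled.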
TAAR1 antag: human TAAR1 antagonists, primary screen, Fluo-8 calcium fluorescence, CHO RD-HGA16 cells; antagonist; AID 624466, 2012; actives 1.5% (n = 360,000); Trace amine-associated receptor 1 (Homo sapiens), Q96RJ0; inhibition, % at 3 µM;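 active = inhibition above a per-plate cutoff, the mean inhibition of test compounds on that plate plus 3 SD, cut at about 49% in these data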;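 note: 0% = DMSO plus EC80 beta-PEA response and 100% = DMSO alone without agonist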
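Assay system: RD-HGA16 CHO cells with stable hTAAR1 and Gα16 / Reagent: EC80 β-phenethylamine stimulus / Doses: 3 µM, single point / Timing: dye loading 75 min at 37 °C, then 30 min room temperature / Measured by: Fluo-8 intracellular calcium dye fluorescence, real-time kinetic reads / Controls: vehicle wells and EC80 agonist wells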
OX1R antag-1: antagonists of human orexin 1 receptor (OX1R). OX1R-expressing cells, FRET antagonist read-out. actives 1.8% (n = 330,000). inhibition, % at 6.6 µM; in the data active = inhibition mostly above about 38%, no sharp cut-off; inactive = mostly below about 40%;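 note: 0% = agonist challenge alone and 100% = reference antagonist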
GPR7 antag: GPR7 receptor antagonists, primary screen, cell-based, fluorescence, single concentration | inhibition, % at 4.4 µM | GPR7-expressing cells, fluorescence antagonist assay | Neuropeptides B/W receptor type 1 (Homo sapiens), P48145 | actives 1.1% (n = 290,000); in the data active = inhibition above about 16%, passing the limit was not always enough;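 note: cells stimulated with the agonist NPW; 0% = agonist with vehicle and 100% = vehicle without agonist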
Target sequence (P48145 whole entry, looked up): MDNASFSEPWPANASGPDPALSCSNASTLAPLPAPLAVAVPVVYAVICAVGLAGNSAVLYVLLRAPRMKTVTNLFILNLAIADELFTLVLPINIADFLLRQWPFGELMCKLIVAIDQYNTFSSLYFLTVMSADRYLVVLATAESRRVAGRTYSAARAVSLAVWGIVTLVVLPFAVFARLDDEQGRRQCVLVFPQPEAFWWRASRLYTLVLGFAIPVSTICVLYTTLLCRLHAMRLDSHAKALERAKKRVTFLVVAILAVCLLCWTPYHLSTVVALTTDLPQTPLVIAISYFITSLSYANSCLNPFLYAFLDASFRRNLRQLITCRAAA
CHO parental Ca: ATP-evoked calcium signal inhibitors, parental CHO, primary screen, counter-screen for OX1R antagonist project, cell-based, fluorescence, Fluo-8 calcium dye. inhibition, % at 5.6 µM. actives 0.63% (n = 330,000). AID 463079, 2010. parental CHO-K1, ATP-induced calcium, Fluo-8 fluorescence;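 active = inhibition above that plate's mean sample inhibition plus 3 SD, cut at about 26% in these data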;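 note: 0% = ATP-challenged DMSO wells and 100% = DMSO wells without ATP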
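Measured by: calcium-sensitive Fluo-8 fluorescence / Test system: CHO parental line / Controls: ATP-challenged DMSO wells low, unchallenged DMSO wells high / Measure: % inhibition / Compound: single nominal dose of 5.6 µM per compound / Replicates: single well per compound, no replicates / Reagent: ATP as calcium-mobilizing challenge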
OX1R antag-2: OX1R (HCRTR1) antagonists, primary screen, fluorescence, CHO/OX1R cells, Fluo-8 calcium, orexin A | Orexin/Hypocretin receptor type 1 (Homo sapiens), O43613 | inhibition, % at 5 µM | actives 0.43% (n = 330,000) | AID 434989, 2010 | Fluo-8 calcium fluorescence;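 active = inhibition above its plate's threshold, mean inhibition of all tested compounds on the plate plus 3 SD, cut at about 37% in these data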;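 note: 0% = orexin A challenge wells and 100% = SB-334867-A antagonist wells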
* marks the source's active call; other numbers are inactive results. The list is not random: actives were taken first. Their share in the collection is about 4.5%.

How did Cc1ccc(C(=O)NC(=S)NNC(=O)COc2ccccc2C)cc1 do in these assays?
TAAR1 agonist: 6; TAAR1 antag: -13; OX1R antag-1: 13; GPR7 antag: 1; CHO parental Ca: -1; OX1R antag-2: -17

What do the screens show for `O=C(O)c1cc(NC(=O)c2ccc3c(c2)C(=O)N(Cc2cccnc2)C3=O)cc(C(=O)O)c1`?
TAAR1 agonist: 0; TAAR1 antag: -25; OX1R antag-1: 15; GPR7 antag: -26; CHO parental Ca: 0; OX1R antag-2: 0

How did CCCCCCSc1ccc(-c2nc3ccc(C)cn3c2NCc2ccccc2)cc1 do in these assays?
TAAR1 agonist: 0; TAAR1 antag: -1; OX1R antag-1: 9; CHO parental Ca: -23; OX1R antag-2: -51

What do the screens show for `O=C1N=C(N2C=CC(=C3C=CNC=C3)C=C2)/C(=C/N=NC(=O)c2ccccc2)S1`?
TAAR1 agonist: 3; TAAR1 antag: 1; OX1R antag-1: 80*; GPR7 antag: -5; CHO parental Ca: 1; OX1R antag-2: -12

What do the screens show for `CCCCNC(=O)c1cc2cc(CC)ccc2[nH]1`?
TAAR1 agonist: -2; TAAR1 antag: -5; OX1R antag-1: 16; GPR7 antag: -5; CHO parental Ca: -13; OX1R antag-2: -28

What do the screens show for `CCOC(=O)c1c(S(=O)(=O)NCCc2ccccc2)c(C)n(C)c1C`?
TAAR1 agonist: 39*; TAAR1 antag: -18; OX1R antag-1: 6; GPR7 antag: 9; CHO parental Ca: -25; OX1R antag-2: -8

Results for CCCOC(=O)c1ccc(OCC(O)Cn2c(C)nc3ccccc32)cc1 (stereo unspecified) ?
TAAR1 agonist: 6; TAAR1 antag: 54*; GPR7 antag: -1

What do the screens show for `Cc1ccc(S(=O)(=O)Nc2ccc3nc(N)sc3c2)cc1`?
TAAR1 agonist: 5; TAAR1 antag: 23; OX1R antag-1: 19; GPR7 antag: -1; CHO parental Ca: 34*; OX1R antag-2: 32

What do the screens show for `COCC(=O)O[C@]1(CCN(C)CCCc2nc3ccccc3[nH]2)CCc2cc(F)ccc2[C@@H]1C(C)C`?
TAAR1 agonist: 41*; TAAR1 antag: 41; OX1R antag-1: 9; CHO parental Ca: 0; OX1R antag-2: -22

What do the screens show for `N#Cc1cc2c(=O)n3ccccc3nc2n(CCCN2CCOCC2)c1=O`?
TAAR1 agonist: 5; TAAR1 antag: -9; OX1R antag-1: 54*; GPR7 antag: -2; CHO parental Ca: 2; OX1R antag-2: -27

How did COc1ccc(C(=O)O)cc1S(=O)(=O)N1CCSCC1 do in these assays?
TAAR1 agonist: 1; TAAR1 antag: -25; GPR7 antag: -2

How did CN(C)S(=O)(=O)c1cccc(COC(=O)c2ccc(Cl)cc2O)c1 do in these assays?
TAAR1 agonist: 2; TAAR1 antag: 8; OX1R antag-1: 34; GPR7 antag: 6; CHO parental Ca: 48*; OX1R antag-2: 33

What do the screens show for `C(=N\Nc1nc2ccccc2s1)/c1ccccn1`?
TAAR1 agonist: 6; TAAR1 antag: 2; OX1R antag-1: 60*; GPR7 antag: -3; CHO parental Ca: 6; OX1R antag-2: -3

Results for CC[C@H](CO)Oc1cc(NCc2cccc(N)c2)c2ncn(C(C)C)c2c1 ?
TAAR1 agonist: 3; TAAR1 antag: 5

How did COc1ccccc1C(=O)N1CCC2CCN(C(=O)OC(C)(C)C)C2C1 (stereo unspecified) do in these assays?
TAAR1 agonist: 1; TAAR1 antag: -20

What do the screens show for `O=C(CSCC(=O)Nc1nc(-c2ccc3c(c2)OCO3)cs1)Nc1nccs1`?
TAAR1 agonist: 16; TAAR1 antag: 54*; OX1R antag-1: 6; GPR7 antag: -14; CHO parental Ca: 24; OX1R antag-2: -6

How did COCCCNC(=S)N1CCN(c2nc(-c3ccccc3)cs2)CC1 do in these assays?
TAAR1 agonist: 10; TAAR1 antag: 37; OX1R antag-1: 22; GPR7 antag: 1; CHO parental Ca: -1; OX1R antag-2: -16

How did CCN(CC)Cc1cc(Nc2c3ccccc3nc3c4ccccc4n(C)c23)cc(CN(CC)CC)c1O do in these assays?
TAAR1 agonist: 1; TAAR1 antag: -33

How did CC1(CC(=O)N/N=C/c2ccc(-c3ccc(C(=O)O)cc3)o2)OCCO1 do in these assays?
TAAR1 agonist: 9; TAAR1 antag: -25; OX1R antag-1: 31; GPR7 antag: -15; CHO parental Ca: -2; OX1R antag-2: -1

What do the screens show for `O=c1c2ccccc2oc2cc(C#Cc3ccccn3)ccc12`?
TAAR1 agonist: 9; TAAR1 antag: 2; OX1R antag-1: 13; CHO parental Ca: -2; OX1R antag-2: -8

What do the screens show for `COC(=O)CSc1nc(-c2ccccc2)nc2ccccc12`?
TAAR1 agonist: 6; TAAR1 antag: 24; OX1R antag-1: 74*; GPR7 antag: -10; CHO parental Ca: -19; OX1R antag-2: -10

How did CC1=C(C(=O)N(C(C)C)C(C)C)CC(CC(=O)NCc2cccc3ccccc23)C(=O)N1CCC1=CCCCC1 (stereo unspecified) do in these assays?
TAAR1 agonist: 0; TAAR1 antag: 40

Results for O=C(NCc1ccccc1)[C@@H]1CCCN1C(=O)[C@H]1CCCN1C(=O)c1ccc(F)c(C(F)(F)F)c1 ?
TAAR1 agonist: 0; TAAR1 antag: -7

How did CCCCC[C@@H](C)N1C[C@@H](COCc2ccccc2)Oc2cc(N3CC[C@@H](N(C)C)C3)ccc2S1(=O)=O do in these assays?
TAAR1 agonist: 21; TAAR1 antag: -12

How did CSCCC(NS(=O)(=O)c1ccc2c(c1)OCCO2)C(=O)NCCc1ccccn1 (stereo unspecified) do in these assays?
TAAR1 agonist: 0; TAAR1 antag: 3; OX1R antag-1: 12; GPR7 antag: -2; CHO parental Ca: -16; OX1R antag-2: -29

What do the screens show for `CC(N)C(=O)NC(C(=O)N1CCCC1C(=O)NC(c1ccccc1)c1ccccc1)C(C)C` (stereo unspecified)?
TAAR1 agonist: 4; TAAR1 antag: -5; OX1R antag-1: -2; CHO parental Ca: -7; OX1R antag-2: -11

What do the screens show for `COc1ccc(/C=N/Nc2nnc(C)n2N)cc1OC(C)=O`?
TAAR1 agonist: -2; TAAR1 antag: 19; OX1R antag-1: 56*; GPR7 antag: -10; CHO parental Ca: 1; OX1R antag-2: -10

Compound activity: PubChem BioAssay, The Scripps Research Institute Molecular Screening Center
